Activity calls are given as the source filed them. The calls are words filed in the database; no cut-off is given here.
Key:
[1] = Inhibition of RTK/PI3K/AKT/mTOR signaling in human U87 cells assessed as down regulation of RFC4 gene expression at cytotoxic IC50 measured after 48 hrs relative to control; assay type: cell-based; settings: U-87MG ATCC
Procedure, shortened: (§1)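 Cells were exposed for 48hrs at 37°C in humidified 5% CO₂ to the compound at its previously determined IC₅₀, with Cisplatin at its IC₅₀ and an untreated negative control alongside. Each condition was run in triplicate. RNA was isolated from all samples by the same protocol. Genes were called differentially expressed by DESeq2 at q-value < 0.05 and fold change > 1.5.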

[2] = Inhibition of RTK/PI3K/AKT/mTOR signaling in human U87 cells assessed as down regulation of PTGES3 gene expression at cytotoxic IC50 measured after 48 hrs relative to control; assay type: cell-based; settings: U-87MG ATCC; procedure, shortened: as §1
[3] = Inhibition of RTK/PI3K/AKT/mTOR signaling in human U87 cells assessed as up regulation of PLD6 gene expression at cytotoxic IC50 measured after 48 hrs relative to control; assay type: cell-based; settings: U-87MG ATCC; procedure, shortened: as §1
[4] = Inhibition of RTK/PI3K/AKT/mTOR signaling in human U87 cells assessed as up regulation of macrophage stimulating 1 receptor gene expression at cytotoxic IC50 measured after 48 hrs relative to control; assay type: cell-based
[5] = Inhibition of RTK/PI3K/AKT/mTOR signaling in human U87 cells assessed as up regulation of keratinocyte associated protein 3 gene expression at cytotoxic IC50 measured after 48 hrs relative to control; assay type: cell-based
U-87 MG [6] = test: Cell cycle arrest in human U87 cells assessed as change in CDK7 gene expression at cytotoxic IC50 measured after 48 hrs […] relative to control; assay type: functional, U-87MG ATCC
Procedure, shortened: (§2)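 U87 expression profiling. Cells incubated 48hrs at 37°C, 5% CO₂ with the IC₅₀ concentration, alongside a cisplatin and an untreated control, in triplicate. RNA was isolated by one common protocol and profiled. DEGs were called with DESeq2 (q < 0.05, fold change > 1.5) and expressed as fold change versus untreated.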

[7] = Inhibition of RTK/PI3K/AKT/mTOR signaling in human U87 cells assessed as up regulation of NFATC4 gene expression at cytotoxic IC50 measured after 48 hrs relative to control; assay type: cell-based; settings: U-87MG ATCC; procedure, shortened: as §1
[8] = Inhibition of RTK/PI3K/AKT/mTOR signaling in human U87 cells assessed as down regulation of MAFF gene expression at cytotoxic IC50 measured after 48 hrs relative to control; assay type: cell-based; settings: U-87MG ATCC; procedure, shortened: as §1
U-87 MG [9] = test: Cell cycle arrest in human U87 cells assessed as accumulation at S-phase at cytotoxic IC50 measured after 48 hrs by propidium iodide staining based fluorescence cell imaging analysis (reference value: 19.2%); assay type: functional, U-87MG ATCC
Procedure, shortened: (§3)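 Cell cycle by PI staining. Cells seeded at 1×10^6 and grown overnight at 37°C, 5% CO₂, then exposed for 48hrs at their IC₅₀ concentration, with DMSO and cisplatin controls. Cells were trypsinized, washed in cold PBS and fixed in 70% ethanol at 4°C for 30 min. They were stained with PI in Triton X-100/RNase for 15 min at 37°C and imaged by fluorescence microscopy. Reported as mean ± S.E.M of triplicates.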

[10] = Inhibition of RTK/PI3K/AKT/mTOR signaling in human U87 cells assessed as up regulation of STC2 gene expression at cytotoxic IC50 measured after 48 hrs relative to control; assay type: cell-based; settings: U-87MG ATCC
[11] = Inhibition of RTK/PI3K/AKT/mTOR signaling in human U87 cells assessed as down regulation of WDR62 gene expression at cytotoxic IC50 measured after 48 hrs relative to control; assay type: cell-based; settings: U-87MG ATCC; procedure, shortened: as §1
[12] = Inhibition of RTK/PI3K/AKT/mTOR signaling in human U87 cells assessed as down regulation of COX17 gene expression at cytotoxic IC50 measured after 48 hrs relative to control; assay type: cell-based; settings: U-87MG ATCC
Procedure, shortened: (§4)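 U87 cells grown in MEM with 10% FBS at 37°C, 5% CO2. Cells exposed to IC50 of test compound for 48 hrs, alongside untreated and cisplatin controls, each condition in triplicate. RNA isolated and profiled; differential expression called with DESeq2 (q-value < 0.05, fold change > 1.5), fold change versus untreated.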

U-87 MG [13] = test: Induction of apoptosis in human U87 cells assessed as change in PIDD1 gene expression at cytotoxic IC50 measured after 48 hrs […] relative to control; assay type: functional, U-87MG ATCC; procedure, shortened: as §4
U-87 MG [14] = test: Induction of DNA damage in human U87 cells assessed as change in GADD45A gene expression at cytotoxic IC50 measured after 48 hrs […] relative to control; assay type: functional, U-87MG ATCC; procedure, shortened: as §2
U-87 MG [15] = test: Cell cycle arrest in human U87 cells assessed as change in CDK1 gene expression at cytotoxic IC50 measured after 48 hrs […] relative to control; assay type: functional, U-87MG ATCC; procedure, shortened: as §2
[16] = Inhibition of RTK/PI3K/AKT/mTOR signaling in human U87 cells assessed as up regulation of KCMF1 gene expression at cytotoxic IC50 measured after 48 hrs relative to control; assay type: cell-based; settings: U-87MG ATCC; procedure, shortened: as §1
[17] = Inhibition of RTK/PI3K/AKT/mTOR signaling in human U87 cells assessed as up regulation of lemur tyrosine kinase 3 gene expression at cytotoxic IC50 measured after 48 hrs relative to control; assay type: cell-based; settings: U-87MG ATCC
[18] = Inhibition of RTK/PI3K/AKT/mTOR signaling in human U87 cells assessed as up regulation of AHNAK2 gene expression at cytotoxic IC50 measured after 48 hrs relative to control; assay type: cell-based; settings: U-87MG ATCC; procedure, shortened: as §1
[19] = Inhibition of RTK/PI3K/AKT/mTOR signaling in human U87 cells assessed as up regulation of ankyrin repeat domain 10 gene expression at cytotoxic IC50 measured after 48 hrs relative to control; assay type: cell-based; settings: U-87MG ATCC
U-87 MG [20] = test: Induction of apoptosis in human U87 cells assessed as change in CTSV gene expression at cytotoxic IC50 measured after 48 hrs […] relative to control; assay type: functional, U-87MG ATCC; procedure, shortened: as §4
[21] = Inhibition of RTK/PI3K/AKT/mTOR signaling in human U87 cells assessed as up regulation of ral guanine nucleotide dissociation stimulator gene expression at cytotoxic IC50 measured after 48 hrs relative to control; assay type: cell-based; settings: U-87MG ATCC
[22] = Inhibition of RTK/PI3K/AKT/mTOR signaling in human U87 cells assessed as down regulation of DHX30 gene expression at cytotoxic IC50 measured after 48 hrs relative to control; assay type: cell-based; settings: U-87MG ATCC; procedure, shortened: as §4
LN-229 = test: Cell cycle arrest in human LN229 cells assessed as increase in accumulation at G1-phase at cytotoxic IC50 measured after 48 hrs by propidium iodide staining based fluorescence cell imaging analysis; assay type: functional; procedure, shortened: as §3
U-87 MG [23] = test: Induction of apoptosis in human U87 cells assessed as change in BAX gene expression at cytotoxic IC50 measured after 48 hrs […] relative to control; assay type: functional, U-87MG ATCC; procedure, shortened: as §4
[24] = Inhibition of RTK/PI3K/AKT/mTOR signaling in human U87 cells assessed as down regulation of LAMA2 gene expression at cytotoxic IC50 measured after 48 hrs relative to control; assay type: cell-based; settings: U-87MG ATCC; procedure, shortened: as §4
U-87 MG [25] = test: Cell cycle arrest in human U87 cells assessed as change in PCNA gene expression at cytotoxic IC50 measured after 48 hrs […] relative to control; assay type: functional, U-87MG ATCC; procedure, shortened: as §2
[26] = Inhibition of RTK/PI3K/AKT/mTOR signaling in human U87 cells assessed as up regulation of TOX2 gene expression at cytotoxic IC50 measured after 48 hrs relative to control; assay type: cell-based; settings: U-87MG ATCC

## CC(=O)C(=NNc1ccccc1C#N)C(C)=O
[1]
  log2FC: -1
[2]
  log2FC: -0.422
[3]
  log2FC: 1.77
[4]
  log2FC: 0.723
[5]
  log2FC: 1.03
U-87 MG [6]
  fold change (FC): -1.609
[7]
  log2FC: 2.89
[8]
  log2FC: -1.1
U-87 MG [9]
  Activity: 2.8%
[10]
  log2FC: 3.02
[11]
  log2FC: -1.86
[12]
  log2FC: -1.13
U-87 MG [13]
  log2FC: 2.467
U-87 MG [14]
  fold change (FC): -0.9679
U-87 MG [15]
  fold change (FC): 1.569
[16]
  log2FC: 0.499
[17]
  log2FC: 0.868
[18]
  log2FC: 0.621
[19]
  log2FC: 1.12
U-87 MG [20]
  log2FC: 1.986
[21]
  log2FC: 0.685
[22]
  log2FC: -0.431
LN-229
  Activity: Active
U-87 MG [23]
  log2FC: 2.512
[24]
  log2FC: -1.14
U-87 MG [25]
  fold change (FC): 1.668
[26]
  log2FC: 1.66

Reference: ChEMBL document CHEMBL4316593 (Eur J Med Chem, 2019)
